Assay results published in ChEMBL document CHEMBL3997782, “Methoxylated 2'-hydroxychalcones as antiparasitic hit compounds” (Eur J Med Chem, 2017).

Target: hERG (KCNH2) (Homo sapiens, UniProt Q12809)
Assay: Inhibition of human ERG at 10 uM by Tracer Red dye based fluorescence polarization assay relative to control
Details: probe Tracer Red dye

Chain of hERG (KCNH2) (Q12809 whole entry): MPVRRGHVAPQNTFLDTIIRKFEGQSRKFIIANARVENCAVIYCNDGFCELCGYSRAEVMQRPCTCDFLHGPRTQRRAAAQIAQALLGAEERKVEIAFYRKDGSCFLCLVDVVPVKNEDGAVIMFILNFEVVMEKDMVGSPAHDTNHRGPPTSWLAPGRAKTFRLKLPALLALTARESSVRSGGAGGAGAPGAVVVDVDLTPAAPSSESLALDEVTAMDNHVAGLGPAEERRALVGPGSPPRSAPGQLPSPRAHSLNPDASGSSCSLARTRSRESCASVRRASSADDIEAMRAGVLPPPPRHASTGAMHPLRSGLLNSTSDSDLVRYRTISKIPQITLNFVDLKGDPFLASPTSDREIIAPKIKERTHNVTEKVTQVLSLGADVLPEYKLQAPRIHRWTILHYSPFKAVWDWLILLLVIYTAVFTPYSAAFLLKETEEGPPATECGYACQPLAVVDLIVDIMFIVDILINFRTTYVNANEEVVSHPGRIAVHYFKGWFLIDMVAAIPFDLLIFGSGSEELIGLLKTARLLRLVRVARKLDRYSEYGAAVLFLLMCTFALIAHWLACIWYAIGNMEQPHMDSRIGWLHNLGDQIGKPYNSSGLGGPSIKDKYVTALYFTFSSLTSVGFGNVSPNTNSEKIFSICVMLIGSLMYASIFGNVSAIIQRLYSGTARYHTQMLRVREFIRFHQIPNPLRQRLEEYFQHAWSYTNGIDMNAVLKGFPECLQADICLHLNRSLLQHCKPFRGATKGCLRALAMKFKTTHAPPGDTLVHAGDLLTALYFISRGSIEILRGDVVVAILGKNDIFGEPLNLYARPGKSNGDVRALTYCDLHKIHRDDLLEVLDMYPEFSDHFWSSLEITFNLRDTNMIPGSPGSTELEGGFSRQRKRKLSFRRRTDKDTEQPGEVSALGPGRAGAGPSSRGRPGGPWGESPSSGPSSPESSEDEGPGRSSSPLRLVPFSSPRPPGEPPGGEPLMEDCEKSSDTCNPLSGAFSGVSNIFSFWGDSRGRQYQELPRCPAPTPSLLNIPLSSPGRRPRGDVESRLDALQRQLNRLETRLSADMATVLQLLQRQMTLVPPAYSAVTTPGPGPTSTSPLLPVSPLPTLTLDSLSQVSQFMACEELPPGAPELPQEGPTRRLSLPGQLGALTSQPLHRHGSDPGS

Point of comparison: COc1ccc(C(=O)/C=C/c2c(OC)cccc2OC)c(O)c1, inhibition at 10 µM 18.8%. Against it:
- COc1ccc(C(=O)/C=C/c2ccc(OC)c(OC)c2)c(O)c1 — lower, 3.5%
- COc1ccc(O)c(C(=O)/C=C/c2c(OC)cccc2OC)c1 — lower, -7.1%

System: Trypanosoma cruzi
Assay: Anti-parasitic activity against Trypanosoma cruzi Y promastigotes infected in HG39 cells by qPCR analysis
Format: functional, cell-based
Details: in the assay text read “trypomastigotes” for “promastigotes”
Outline: (§1)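 Confluent HG39 cells (3 x 10^6 per well) infected at a 1:1 ratio with blood-derived T. cruzi Y strain trypomastigotes. Growth inhibition was read as parasite gDNA by TaqMan probe-based quantitative real-time PCR.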

COc1ccc(C(=O)/C=C/c2ccc(OC)c(OC)c2)c(O)c1 and COc1ccc(O)c(C(=O)/C=C/c2c(OC)cccc2OC)c1 cannot be ordered by EC50: < 10 µM for the first, < 10 µM for the second.

System: 786-0
Assay: Mitochondrial toxicity in human 786-O cells at 10 uM by mitotracker red chloromethyl-Xrosamine staining based-uptake method relative to control
Format: cell-based
Details: 786-0, 10 µM
Outline: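 786-O renal carcinoma cells kept in RPMI-1640 with 2 mM glutamine, 10% v/v FCS, streptomycin 100 µg/ml and penicillin G 100 U/ml. Mitochondrial toxicity monitored by MitoTracker Red CMXRos uptake with high-content imaging.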

Point of comparison: COc1ccc(O)c(C(=O)/C=C/c2c(OC)cccc2OC)c1, Activity 14.6%. Against it:
- COc1ccc(C(=O)/C=C/c2ccc(OC)c(OC)c2)c(O)c1 — lower, -5.8%
- COc1ccc(C(=O)/C=C/c2c(OC)cccc2OC)c(O)c1 — lower, 0%

System: Trypanosoma brucei brucei
Assay: Anti-parasitic activity against bloodstream form of Trypanosoma brucei brucei Lister 427 after 72 hrs by resazurin-based assay
Format: functional
Details: Lister 427, 72 h
Outline: (§2)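 Bloodstream-form T. brucei, modified resazurin-based viability assay. EC50 is the arithmetic mean of at least two independent determinations, each run in triplicate.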

Point of comparison: COc1ccc(O)c(C(=O)/C=C/c2c(OC)cccc2OC)c1, EC50 2.1 µM. Against it:
- COc1ccc(C(=O)/C=C/c2c(OC)cccc2OC)c(O)c1 — 1.6-fold higher, 3.4 µM

Target: CYP3A4 (Homo sapiens, UniProt P08684)
Sequence (P08684 whole entry): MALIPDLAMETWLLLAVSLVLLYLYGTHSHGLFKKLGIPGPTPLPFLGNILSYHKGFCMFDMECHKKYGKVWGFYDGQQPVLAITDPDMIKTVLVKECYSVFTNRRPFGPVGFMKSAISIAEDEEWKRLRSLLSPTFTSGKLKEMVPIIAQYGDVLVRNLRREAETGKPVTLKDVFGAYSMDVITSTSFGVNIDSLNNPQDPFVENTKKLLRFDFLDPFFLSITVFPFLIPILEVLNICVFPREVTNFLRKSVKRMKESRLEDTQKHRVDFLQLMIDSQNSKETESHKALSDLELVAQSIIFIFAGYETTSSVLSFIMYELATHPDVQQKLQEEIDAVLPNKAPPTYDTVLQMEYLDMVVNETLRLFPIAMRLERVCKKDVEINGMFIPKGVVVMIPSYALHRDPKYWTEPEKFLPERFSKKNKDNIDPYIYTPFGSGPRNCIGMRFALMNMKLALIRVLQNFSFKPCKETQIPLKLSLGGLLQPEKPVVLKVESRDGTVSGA
Assay: Inhibition of human CYP3A4 expressed in baculovirus-infected insect cells at 10 uM using Luciferin-PFBE as substrate in presence of NADPH by P450-Glo luminescence assay relative to control
Format: ADME
Details: probe Luciferin-PFBE

Point of comparison: COc1ccc(O)c(C(=O)/C=C/c2c(OC)cccc2OC)c1, inhibition at 10 µM 15.3%. Against it:
- COc1ccc(C(=O)/C=C/c2ccc(OC)c(OC)c2)c(O)c1 — lower, 2.4%
- COc1ccc(C(=O)/C=C/c2c(OC)cccc2OC)c(O)c1 — lower, 11.8%

System: not listed separately
Assay: Selectivity index, ratio of CC50 for human THP1 cells to EC50 for anti-parasitic activity against bloodstream form of Trypanosoma brucei brucei Lister 427
Format: toxicity
Details: THP-1 cells, read-out: Ratio CC50/EC50
Outline: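 SI = CC50 in PMA-differentiated THP-1 macrophages (MTT) divided by the antiparasitic EC50.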

COc1ccc(C(=O)/C=C/c2c(OC)cccc2OC)c(O)c1 and COc1ccc(O)c(C(=O)/C=C/c2c(OC)cccc2OC)c1 cannot be ordered by selectivity ratio: ≥ 29 for the first, ≥ 12 for the second.

System: Trypanosoma brucei brucei
Assay: Anti-parasitic activity against bloodstream form of Trypanosoma brucei brucei Lister 427 at 10 uM after 72 hrs by resazurin-based assay relative to control
Format: functional
Details: Lister 427, 72 h
Outline: as §2

Point of comparison: COc1ccc(C(=O)/C=C/c2ccc(OC)c(OC)c2)c(O)c1, inhibition at 10 µM 10%. Against it:
- COc1ccc(C(=O)/C=C/c2c(OC)cccc2OC)c(O)c1 — higher, 98%
- COc1ccc(O)c(C(=O)/C=C/c2c(OC)cccc2OC)c1 — higher, 86%

Target: CYP2C19 (Homo sapiens, UniProt P33261)
Sequence (P33261 whole entry): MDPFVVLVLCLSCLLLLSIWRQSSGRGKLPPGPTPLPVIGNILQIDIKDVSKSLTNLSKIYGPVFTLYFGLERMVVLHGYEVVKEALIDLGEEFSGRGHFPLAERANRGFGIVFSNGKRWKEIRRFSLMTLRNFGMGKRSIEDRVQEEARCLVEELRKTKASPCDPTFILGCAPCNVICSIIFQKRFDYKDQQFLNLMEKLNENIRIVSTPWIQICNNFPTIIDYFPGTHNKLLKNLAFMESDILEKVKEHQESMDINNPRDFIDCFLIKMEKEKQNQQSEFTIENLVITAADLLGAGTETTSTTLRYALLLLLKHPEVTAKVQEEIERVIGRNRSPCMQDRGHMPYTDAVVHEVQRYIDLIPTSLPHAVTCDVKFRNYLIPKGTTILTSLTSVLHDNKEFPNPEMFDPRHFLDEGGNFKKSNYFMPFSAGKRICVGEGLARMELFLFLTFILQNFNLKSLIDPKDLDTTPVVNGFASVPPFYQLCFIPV
Assay: Inhibition of human CYP2C19 expressed in baculovirus-infected insect cells at 10 uM using Luciferin-H EGE as substrate in presence of NADPH by P450-Glo luminescence assay relative to control
Format: ADME
Details: probe Luciferin-H EGE
Outline: (§3)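 CYP enzymes as microsomal preparations from baculovirus-infected insect cells, run on the P450-Glo luminogenic substrate platform. A fall in light output indicates inhibition.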

Point of comparison: COc1ccc(C(=O)/C=C/c2ccc(OC)c(OC)c2)c(O)c1, inhibition at 10 µM 50%. Against it:
- COc1ccc(C(=O)/C=C/c2c(OC)cccc2OC)c(O)c1 — higher, 74.9%
- COc1ccc(O)c(C(=O)/C=C/c2c(OC)cccc2OC)c1 — higher, 61.1%

Target: CYP2C9 (Homo sapiens, UniProt P11712)
Sequence (P11712 whole entry): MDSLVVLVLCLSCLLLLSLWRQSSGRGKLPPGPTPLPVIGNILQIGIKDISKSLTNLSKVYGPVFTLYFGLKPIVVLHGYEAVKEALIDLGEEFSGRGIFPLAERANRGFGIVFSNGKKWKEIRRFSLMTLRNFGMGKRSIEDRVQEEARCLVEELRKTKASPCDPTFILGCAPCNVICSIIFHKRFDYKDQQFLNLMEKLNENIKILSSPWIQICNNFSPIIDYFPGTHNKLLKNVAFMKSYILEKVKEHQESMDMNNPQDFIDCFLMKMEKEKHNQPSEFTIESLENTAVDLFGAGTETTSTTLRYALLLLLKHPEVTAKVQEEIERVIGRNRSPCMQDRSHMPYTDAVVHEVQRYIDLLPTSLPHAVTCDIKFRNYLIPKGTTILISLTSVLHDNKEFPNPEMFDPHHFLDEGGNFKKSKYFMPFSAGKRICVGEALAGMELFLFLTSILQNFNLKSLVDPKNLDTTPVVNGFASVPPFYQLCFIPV
Assay: Inhibition of human CYP2C9 expressed in baculovirus-infected insect cells at 10 uM using Luciferin-H as substrate in presence of NADPH by P450-Glo luminescence assay relative to control
Details: probe Luciferin-H

Point of comparison: COc1ccc(C(=O)/C=C/c2c(OC)cccc2OC)c(O)c1, inhibition at 10 µM -25.6%. Against it:
- COc1ccc(C(=O)/C=C/c2ccc(OC)c(OC)c2)c(O)c1 — higher, 10.7%
- COc1ccc(O)c(C(=O)/C=C/c2c(OC)cccc2OC)c1 — higher, 36.9%

System: not listed separately
Assay: Cytotoxicity against human THP1 cells by MTT assay
Format: cell-based
Details: THP-1 cells
Outline: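 THP-1 cells differentiated to macrophages with PMA, viability read by colorimetric MTT. CC50 and NOAEL are the arithmetic mean of at least two independent determinations, each run in triplicate.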

COc1ccc(C(=O)/C=C/c2ccc(OC)c(OC)c2)c(O)c1 and COc1ccc(C(=O)/C=C/c2c(OC)cccc2OC)c(O)c1 cannot be ordered by CC50: > 100 µM for the first, > 100 µM for the second.

In the case of COc1ccc(O)c(C(=O)/C=C/c2c(OC)cccc2OC)c1, the CC50 is reported as > 25 µM.

Target: CYP2D6 (Homo sapiens, UniProt P10635)
Sequence (P10635 whole entry): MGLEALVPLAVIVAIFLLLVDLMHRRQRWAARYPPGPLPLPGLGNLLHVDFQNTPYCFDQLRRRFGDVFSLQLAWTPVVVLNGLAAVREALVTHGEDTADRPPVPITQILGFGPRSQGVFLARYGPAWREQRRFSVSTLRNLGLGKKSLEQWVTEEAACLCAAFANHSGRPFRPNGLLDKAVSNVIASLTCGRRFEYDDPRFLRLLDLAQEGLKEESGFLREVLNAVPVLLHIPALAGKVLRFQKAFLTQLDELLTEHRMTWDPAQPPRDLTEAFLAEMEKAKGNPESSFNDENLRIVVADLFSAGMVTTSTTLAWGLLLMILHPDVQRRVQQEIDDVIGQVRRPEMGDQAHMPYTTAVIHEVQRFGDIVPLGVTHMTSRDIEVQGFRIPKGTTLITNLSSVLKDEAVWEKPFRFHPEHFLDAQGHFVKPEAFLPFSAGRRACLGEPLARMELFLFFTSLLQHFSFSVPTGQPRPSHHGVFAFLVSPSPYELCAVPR
Assay: Inhibition of human CYP2D6 expressed in baculovirus-infected insect cells at 10 uM using Luciferin-ME EGE as substrate in presence of NADPH by P450-Glo luminescence assay relative to control
Format: ADME
Details: probe Luciferin-ME EGE
Outline: as §3

Point of comparison: COc1ccc(C(=O)/C=C/c2ccc(OC)c(OC)c2)c(O)c1, inhibition at 10 µM 92.7%. Against it:
- COc1ccc(C(=O)/C=C/c2c(OC)cccc2OC)c(O)c1 — lower, 17.1%
- COc1ccc(O)c(C(=O)/C=C/c2c(OC)cccc2OC)c1 — lower, 11.7%

System: Leishmania infantum
Assay: Anti-parasitic activity against Leishmania infantum amastigotes infected in human THP1 cells at 50 uM after 5 days by Giemsa staining based assay relative to control
Format: functional, cell-based
Details: THP-1, 120 h
Outline: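 Intracellular L. infantum amastigotes in host cells, imaged by high-content automated imaging. Host cell number, infected cells and parasites per infected cell were counted. Infection Ratio = infected cells / total cells.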

In the case of COc1ccc(C(=O)/C=C/c2ccc(OC)c(OC)c2)c(O)c1, the inhibition at 50 µM is reported as 10%.

System: not listed separately
Assay: Cytotoxicity against human […] cells assessed as cell growth at 10 uM by Cell titer-Glo assay relative to control
Format: cell-based
Details: WI-38 cells, read-out: Activity
Outline: (§4)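 A549 and WI-38 cells grown in DMEM with 10% v/v FCS, streptomycin 100 µg/ml and penicillin G 100 U/ml. Cell number read as cellular ATP by CellTiter-Glo luminescence. Growth 60–100% scored non-cytotoxic, 0–60% cytostatic, below 0 cytotoxic.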

Point of comparison: COc1ccc(C(=O)/C=C/c2ccc(OC)c(OC)c2)c(O)c1, viability at 10 µM 128%. Against it:
- COc1ccc(C(=O)/C=C/c2c(OC)cccc2OC)c(O)c1 — lower, 0.1%
- COc1ccc(O)c(C(=O)/C=C/c2c(OC)cccc2OC)c1 — lower, 14.6%

System: not listed separately
Assay: Lipophilicity, log P of the compound
Format: physicochemical
Details: octanol/water

Point of comparison: COc1ccc(C(=O)/C=C/c2ccc(OC)c(OC)c2)c(O)c1, logP 3.53. Against it:
- COc1ccc(C(=O)/C=C/c2c(OC)cccc2OC)c(O)c1 — within 0.2 log units, 3.51
- COc1ccc(O)c(C(=O)/C=C/c2c(OC)cccc2OC)c1 — within 0.2 log units, 3.52

System: Trypanosoma cruzi
Assay: Anti-parasitic activity against Trypanosoma cruzi Y promastigotes infected in HG39 cells at 10 uM by qPCR analysis relative to control
Format: functional, cell-based
Details: in the assay text read “trypomastigotes” for “promastigotes”
Outline: as §1

Point of comparison: COc1ccc(C(=O)/C=C/c2ccc(OC)c(OC)c2)c(O)c1, inhibition at 10 µM 48%. Against it:
- COc1ccc(C(=O)/C=C/c2c(OC)cccc2OC)c(O)c1 — lower, 0%
- COc1ccc(O)c(C(=O)/C=C/c2c(OC)cccc2OC)c1 — higher, 52%

System: not listed separately
Assay: Cytotoxicity against human A549 cells assessed as cell growth at 10 uM by Cell titer-Glo assay relative to control
Format: cell-based
Details: read-out: Activity
Outline: as §4

Point of comparison: COc1ccc(O)c(C(=O)/C=C/c2c(OC)cccc2OC)c1, viability at 10 µM 103%. Against it:
- COc1ccc(C(=O)/C=C/c2ccc(OC)c(OC)c2)c(O)c1 — lower, 98.8%
- COc1ccc(C(=O)/C=C/c2c(OC)cccc2OC)c(O)c1 — lower, 48.2%

Target: Aurora kinase B (Homo sapiens, UniProt Q96GD4)
Sequence (Q96GD4 whole entry): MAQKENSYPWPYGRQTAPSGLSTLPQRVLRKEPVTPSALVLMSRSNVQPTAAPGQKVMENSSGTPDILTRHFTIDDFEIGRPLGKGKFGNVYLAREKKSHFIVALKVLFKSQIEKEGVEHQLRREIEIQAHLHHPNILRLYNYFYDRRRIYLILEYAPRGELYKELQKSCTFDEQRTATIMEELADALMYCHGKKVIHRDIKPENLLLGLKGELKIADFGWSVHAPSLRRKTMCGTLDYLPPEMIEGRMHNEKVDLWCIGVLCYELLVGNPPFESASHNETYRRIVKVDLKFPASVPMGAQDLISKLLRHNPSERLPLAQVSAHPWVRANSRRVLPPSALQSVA
Assay: Inhibition of N-terminal-GST-tagged recombinant full length human Aurora B expressed in baculovirus infected Sf9 cells at 10 uM using native Swine Myelin Basic Protein as substrate measured after 60 mins by ADP-Glo assay relative to control
Details: probe native Swine Myelin Basic Protein
Outline: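 Aurora B kinase activity measured by ADP-Glo, which detects ADP formed through a coupled luciferase luminescence read-out.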

Point of comparison: COc1ccc(C(=O)/C=C/c2ccc(OC)c(OC)c2)c(O)c1, inhibition at 1 h, 10 µM -10.4%. Against it:
- COc1ccc(C(=O)/C=C/c2c(OC)cccc2OC)c(O)c1 — higher, 92.1%
- COc1ccc(O)c(C(=O)/C=C/c2c(OC)cccc2OC)c1 — higher, 104%

Target: T1, CYP1A2 (Homo sapiens, UniProt P05177)
T1 sequence (P05177 whole entry): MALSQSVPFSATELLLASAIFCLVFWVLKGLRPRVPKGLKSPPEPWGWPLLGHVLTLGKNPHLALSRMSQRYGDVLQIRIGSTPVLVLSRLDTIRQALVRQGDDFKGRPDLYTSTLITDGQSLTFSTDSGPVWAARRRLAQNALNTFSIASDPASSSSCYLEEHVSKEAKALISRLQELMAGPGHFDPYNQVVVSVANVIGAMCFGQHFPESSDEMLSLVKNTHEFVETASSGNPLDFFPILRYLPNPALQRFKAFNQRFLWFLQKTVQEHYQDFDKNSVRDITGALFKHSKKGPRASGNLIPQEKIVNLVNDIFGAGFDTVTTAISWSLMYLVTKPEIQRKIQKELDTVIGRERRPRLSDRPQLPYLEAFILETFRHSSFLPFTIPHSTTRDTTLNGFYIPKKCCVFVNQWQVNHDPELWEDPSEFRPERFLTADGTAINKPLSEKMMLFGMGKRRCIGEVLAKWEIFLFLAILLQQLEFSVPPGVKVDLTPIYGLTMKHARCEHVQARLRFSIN
Assay: Inhibition of human CYP1A2 expressed in baculovirus-infected insect cells at 10 uM using Luciferin-1A2 as substrate in presence of NADPH by P450-Glo luminescence assay relative to control
Format: ADME
Details: probe Luciferin-1A2
Outline: as §3

Point of comparison: COc1ccc(C(=O)/C=C/c2ccc(OC)c(OC)c2)c(O)c1, inhibition at 10 µM 36.2%. Against it:
- COc1ccc(C(=O)/C=C/c2c(OC)cccc2OC)c(O)c1 — higher, 52.8%
- COc1ccc(O)c(C(=O)/C=C/c2c(OC)cccc2OC)c1 — higher, 41.7%
